Results on eight molecules are retold here after paper PMC4401318 (ACS Chemical Neuroscience, 2015).

In assay [1] the target is T1, MOP receptor (Homo sapiens, UniProt P35372). Kind of assay: biochemical.
Assay [2] concerns the target T2, DOP receptor (Homo sapiens, UniProt P41143). Kind of assay: Radioligand competition binding, DOP. A general note: In a radioligand displacement assay an active substance lowers the binding of a labelled ligand.
For assay [3], the target named is T3, KOP receptor (Homo sapiens, UniProt P41145). Nature of the assay: biochemical.
The target in assay [4] is T4, NOP receptor (Homo sapiens, UniProt P41146). Kind of assay: [35S]GTPγS binding stimulation. It is filed as biochemical. The note with it: for [35S]GTPγS NOP % stim: compared to standard agonist N/OFQ; for intrinsic (agonist) activity in [35S]GTPγS assay at any of the opioid receptors: NOP, KOP, MOP and DOP, up to 10 μM. On the technique in general: Binding of GTPγS marks nucleotide exchange on a G protein.

For assay [5], the target named is T4, NOP receptor. Nature of the assay: Radioligand competition binding, NOP.
The target of assay [6] is T3, KOP receptor. Nature of the assay: Radioligand competition binding, KOP.
The target of assay [7] is T4, NOP receptor. Kind of assay: Inhibition of agonist-stimulated [35S]GTPγS binding, NOP. It is filed as biochemical. The note with it: for nature of antagonism at NOP: agonist nociceptin concentration-response curves.
The target in assay [8] is T2, DOP receptor. The note with it: agonist DPDPE; ref 4b; cited from earlier work.
Assay [9] addresses T2, DOP receptor. Kind of assay: [35S]GTPγS binding stimulation. The class given is biochemical. The note with it: for [35S]GTPγS DOP % stim: compared to standard agonist DPDPE.
Assay [10] concerns the target T3, KOP receptor. The note with it: agonist U69,593; ref 4b; cited from earlier work.
Assay [11] addresses T1, MOP receptor. The note with it: cited from earlier work.
Assay [12] addresses T1, MOP receptor. It is filed as biochemical.
Assay [13] addresses T2, DOP receptor. Kind of assay: Inhibition of agonist-stimulated [35S]GTPγS binding, DOP. The class given is biochemical.
Assay [14] has as its target T3, KOP receptor. Kind of assay: Inhibition of agonist-stimulated [35S]GTPγS binding, KOP. It is filed as biochemical. The note with it: agonist U69,593 concentration-response curves; listed as AT-076. The gist of the method: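 CHO cells stably expressing human KOP cDNA, grown in DMEM/10% FBS with 0.4 mg/mL G418. Membranes were washed into 20 mM HEPES, 10 mM MgCl2, 100 mM NaCl, pH 7.4. Membranes (8–15 μg protein) were incubated 60 min at 25 °C with 50 pM [35S]GTPγS and 10 μM GDP. U69,593 concentration–response curves were run at several fixed test-compound concentrations. Binding was read by filtration and scintillation counting. Antagonism type was assigned by Schild regression.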

“Also recorded” adds a separate entry of the source. Marks after values point to notes of the source that are not given here.

As a reminder, the Ki is a measure of affinity in units of concentration, obtained from inhibition or displacement. The EC50 is the concentration that produces a half-maximal response. Low values mean greater potency, high ones weaker potency.

Consider `CC(C)[C@@H](CN1CCC(c2ccccc2)CC1)NC(=O)[C@H]1Cc2ccc(O)cc2CN1` [Compound 8, (R)-7-Hydroxy-N-((S)-3-methyl-1-(4-phenylpiperidin-1-yl)butan-2-yl)-1,2,3,4-tetrahydroisoquinoline-3-carboxamide], for which, at MOP receptor [1], the “[35S]GTPγS MOP % stim” value stood at 0%. The figures for the Ki at DOP receptor [2], on NOP receptor [5] and on KOP receptor [6] were above 10000 nM, 10.9 ± 2.14 nM and 2.15 ± 0.82 nM, respectively. The concentration giving a half-maximal response (EC50) on KOP receptor [3] came out at 408 ± 41 nM; on NOP receptor [4], 53.3 ± 12.1 nM. On KOP receptor [3], the “[35S]GTPγS KOP % stim” value was determined as 72.3 ± 4%. Besides, the “[35S]GTPγS NOP % stim” value at NOP receptor [4] came to 18.3 ± 1.3%.

With `C[C@H]1CN(C[C@H]2Cc3ccc(O)cc3CN2)CC[C@@]1(C)c1cccc(O)c1` [Compound 4, (R)-3-(((3R,4R)-4-(3-Hydroxyphenyl)-3,4-dimethylpiperidin-1-yl)methyl)-1,2,3,4-tetrahydroisoquinolin-7-ol], on MOP receptor [1], the EC50 was above 10000 nM and the “[35S]GTPγS MOP % stim” value is listed as 0%. This molecule registered a Ki at DOP receptor [2] of 205 nM. Moreover, affinity at KOP receptor [6] was put at a Ki of 410 ± 130 nM.

On to `Cc1cccc2c1CC[C@H](CN1CCC(c3c(Cl)cccc3Cl)CC1)C[C@@H]2O` [SB-612111, (−)-cis-1-methyl-7-[[4-(2,6-dichlorophenyl)piperidin-1-yl]methyl]-6,7,8,9-tetrahydro-5H-benzocyclohepten-5-ol, reference compound], for which the “[35S]GTPγS NOP % stim” value on NOP receptor [4] amounted to 0%.

With `C[C@H]1CN(C2CCCCCCC2)CC[C@@]1(C)c1cccc(O)c1` [Compound 3, 3-((3R,4R)-1-Cyclooctyl-3,4-dimethylpiperidin-4-yl)phenol], the Ki on DOP receptor [2] came to 2910 ± 834 nM. Further, on KOP receptor [3], the EC50 is above 10000 nM and the “[35S]GTPγS KOP % stim” value is given as 0%. Besides, the affinity at KOP receptor [6] corresponds to a Ki of 68.1 ± 2.21 nM.

On to `CC(C)[C@@H](CN1CC[C@@](C)(c2cccc(O)c2)[C@@H](C)C1)NC(=O)[C@H]1Cc2ccc(O)cc2CN1` [JDTic, (3R)-7-hydroxy-N-((1S)-1-{[(3R,4R)-4-(3-hydroxyphenyl)-3,4-dimethyl-1-piperidinyl]methyl}-2-methylpropyl)-1,2,3,4-tetrahydro-3-isoquinolinecarboxamide, reference compound], for which, on NOP receptor [7], the Kb worked out at 680.2 ± 2.35 nM and the “nature of antagonism at NOP” value is recorded as “noncompetitive antagonism”. Moreover, the “[35S]GTPγS MOP % stim” value at MOP receptor [1] is on record as 0%. For the same molecule, on DOP receptor [8], the “Ke DOP (antagonist potency)” value is 79.3 ± 9.3 ^f nM. Moreover, the “[35S]GTPγS DOP % stim” value on DOP receptor [9] worked out at 0%. Moreover, on KOP receptor [3], the “[35S]GTPγS KOP % stim” value came out at 0%. At NOP receptor [4], the EC50 was above 10000 nM, the “intrinsic (agonist) activity in [35S]GTPγS assay at any of the opioid receptors” value (from here on “intrinsic (agonist) activity”) is given as “no intrinsic activity” and the “[35S]GTPγS NOP % stim” value was 0%. For the same molecule, on NOP receptor [4] (compound alone), the “intrinsic activity in [35S]GTPγS functional assay at NOP” value is recorded as “no intrinsic activity”. Also, the “Ke KOP (antagonist potency)” value on KOP receptor [10] is listed as 0.01 ± 0.00 ^f nM. The “Ke MOP (antagonist potency)” value at MOP receptor [11] was 3.41 ± 0.36 ^f nM.

As for `C[C@H]1CN(C[C@H]2Cc3ccccc3CN2)CC[C@@]1(C)c1cccc(O)c1` [Compound 5, 3-((3R,4R)-3,4-Dimethyl-1-(((R)-1,2,3,4-tetrahydroisoquinolin-3-yl)methyl)piperidin-4-yl)phenol], at MOP receptor [1], the EC50 is above 10000 nM and the “[35S]GTPγS MOP % stim” value was determined as 0%. This molecule yielded a Ki on DOP receptor [2] of 38.8 ± 9.9 nM. Also, on DOP receptor [9], the EC50 was above 10000 nM and the “[35S]GTPγS DOP % stim” value was 0%. Moreover, on KOP receptor [3], the EC50 is above 10000 nM and the “[35S]GTPγS KOP % stim” value stood at 0%. Besides, at NOP receptor [4], the concentration giving a half-maximal response (EC50) was above 10000 nM, the “intrinsic (agonist) activity” value is reported as “no intrinsic activity” and the “[35S]GTPγS NOP % stim” value is recorded as 0%. The affinity at KOP receptor [6] corresponds to a Ki of 19.5 ± 6.6 nM.

Take `CC(C)[C@@H](CN1CCC(c2cccc(O)c2)CC1)NC(=O)[C@H]1Cc2ccc(O)cc2CN1` [Compound 6, (R)-7-Hydroxy-N-((S)-1-(4-(3-hydroxyphenyl)piperidin-1-yl)-3-methylbutan-2-yl)-1,2,3,4-tetrahydroisoquinoline-3-carboxamide]: at MOP receptor [12] (at the MOP and DOP receptors), the “Ke more potent than that of JDTic” value was 3–6 fold. The “nature of antagonism at MOP” value on MOP receptor [12] (listed as AT-076) is listed as “competitive antagonist; also recorded: competitive antagonism”. For the same molecule, the “nature of antagonism at NOP” value on NOP receptor [7] (listed as AT-076) is “noncompetitive antagonist profile; also recorded: insurmountable antagonism”. In addition, the Kb on DOP receptor [13] turned out to be 24.9 ± 13 nM. Moreover, at DOP receptor [13] (agonist DPDPE concentration-response curves, listed as AT-076), the “nature of antagonism at DOP” value is “competitive antagonist; also recorded: competitive antagonism”. On MOP receptor [1], the EC50 is above 10000 nM and the “[35S]GTPγS MOP % stim” value is recorded as 0%. In addition, on DOP receptor [9], the EC50 is above 10000 nM and the “[35S]GTPγS DOP % stim” value worked out at 0%. In addition, on KOP receptor [3], the EC50 was above 10000 nM and the “[35S]GTPγS KOP % stim” value was determined as 0%. In addition, on NOP receptor [4], the “intrinsic (agonist) activity” value is on record as “no intrinsic (agonist) activity” and the “[35S]GTPγS NOP % stim” value is recorded as 0%. For the same molecule, on KOP receptor [14], the “nature of antagonism at KOP” value is “noncompetitive antagonist profile; also recorded: insurmountable antagonism”. Besides, the “increase in NOP binding affinity compared with JDTic” value on NOP receptor [5] (ratio of Ki) stood at 10 fold.

As for `CC(C)[C@@H](CN1CCC(c2cccc(O)c2)CC1)NC(=O)[C@H]1Cc2ccccc2CN1` [Compound 7, (R)-N-((S)-1-(4-(3-Hydroxyphenyl)piperidin-1-yl)-3-methylbutan-2-yl)-1,2,3,4-tetrahydroisoquinoline-3-carboxamide], on DOP receptor [2], the Ki was determined as 1400 ± 111 nM. Besides, on KOP receptor [3], the EC50 was above 10000 nM and the “[35S]GTPγS KOP % stim” value is on record as 0%. Also, at NOP receptor [4], the EC50 is above 10000 nM and the “[35S]GTPγS NOP % stim” value stood at 7.0 ± 3.2%. Also, on KOP receptor [6], the Ki was found to be 100 ± 0.9 nM.
